In ChEMBL document CHEMBL1140409, “Discovery of potent, nonsystemic apical sodium-codependent bile acid transporter inhibitors (Part 2)” (J Med Chem, 2005) one finds Activity, Efficacy and IC50 data, which are given here for 58 molecules.

System in the first data set: not listed separately
Kind of data set: Amount (dissolved in aqueous Tween-80) in bile of rat was determined by fecal bile acid content for 45 min in a 37 degree C. More on the design: concentration or dose not given beside the values. The conditions noted are these: in vivo, 0.75 h. In kind it is ADME, tissue-based, Feces. In short, it runs like this: (§1)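 Male Wistar rats (275–300 g) were gavaged once each morning for 4 days at 5, 0.2 or 0.04 mpk in aqueous 0.2% (v/v) Tween-80 (2 mL/kg). Feces from the final 48 h were homogenized in twice their weight of water. Homogenate was diluted in butanol/water (2:0.6), extracted 45 min at 37 °C, centrifuged, and bile acids (μmol/day) measured enzymatically. Scores compared against a reference analogue at 0.04 mg/kg.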
Molecule `CCCCC1(CCCC)CS(=O)(=O)c2ccc(N(C)C)cc2[C@@H](c2ccc(OCCCC[N+]34CCN(CC3)CC4)cc2)[C@H]1O` came in with an Activity of 0.12%. As for `CCCCC1(CCCC)CS(=O)(=O)c2ccc(N(C)C)cc2[C@@H](c2ccc(OCC(=O)NCC(=O)O)cc2)[C@H]1O`, the Activity was determined as 7.14%. The same measure, in the same setting: next, `CCCCC1(CCCC)CS(=O)(=O)c2ccc(N(C)C)cc2[C@@H](c2ccc(OCc3ccc(C[N+]45CCN(CC4)CC5)cc3)cc2)[C@H]1O` [MARALIXIBAT]: 0.11%; `CCCCC1(CCCC)CS(=O)(=O)c2ccc(N(C)C)cc2[C@@H](c2ccc(OCc3ccc(CN(CC(=O)O)CC(=O)O)cc3)cc2)[C@H]1O`: 0.12%.

System in another data set: not listed separately
In words: Efficacy to increase fecal bile acid excretion; + is more efficacious. The data set is classed as ADME, tissue-based, Feces. The conditions noted are these: rat. In short, it runs like this:
as §1
As to `CCCCC1(CCCC)CS(=O)(=O)c2ccc(N(C)C)cc2[C@@H](c2ccc(OCCCC[N+]34CCN(CC3)CC4)cc2)[C@H]1O`, the Efficacy entry was “More efficacious than analogue 2”. As for `CCCCC1(CCCC)CS(=O)(=O)c2ccc(N(C)C)cc2[C@@H](c2ccc(OCC(=O)NCC(=O)O)cc2)[C@H]1O`, the Efficacy entry is “More efficacious than analogue 2”. With `CCCCC1(CCCC)CS(=O)(=O)c2ccc(N(C)C)cc2[C@@H](c2ccc(OCc3ccc(C[N+]45CCN(CC4)CC5)cc3)cc2)[C@H]1O` [MARALIXIBAT], the Efficacy result is “More efficacious than analogue 2”.

Another data set deals with T1, Ileal sodium/bile acid cotransporter (Homo sapiens, UniProt Q12908).
T1 sequence (Q12908 whole entry): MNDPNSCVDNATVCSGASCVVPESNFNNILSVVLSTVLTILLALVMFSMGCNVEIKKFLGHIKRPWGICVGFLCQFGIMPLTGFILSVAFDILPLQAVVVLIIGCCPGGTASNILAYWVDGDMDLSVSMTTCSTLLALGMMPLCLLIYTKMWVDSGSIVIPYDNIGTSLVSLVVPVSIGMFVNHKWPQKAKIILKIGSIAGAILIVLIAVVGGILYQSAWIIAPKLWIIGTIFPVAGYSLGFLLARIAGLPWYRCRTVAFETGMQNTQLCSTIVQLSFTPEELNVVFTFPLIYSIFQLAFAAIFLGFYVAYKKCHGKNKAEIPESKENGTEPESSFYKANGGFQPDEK
In words: In vitro inhibition of ASBT mediated uptake of [14C]taurocholate (5 uM) in baby hamster cells expressing human IBAT. The data set is classed as cell-based.
Conditions: not given
`CCCCC1(CCCC)CS(=O)(=O)c2ccc(N(C)C)cc2[C@@H](c2cccc3ccccc23)[C@H]1O` (racemic) yielded a half-inhibitory concentration (IC50) of 620 nM. As for `CCCCC1(CCCC)CS(=O)(=O)c2ccc(N(C)C)cc2[C@@H](c2ccc(OCCOCCOCC[N+](C)(C)C)cc2)[C@H]1O`, the IC50 is 4 nM. In turn, `CCCCC1(CCCC)CS(=O)(=O)c2ccc(N(C)C)cc2[C@@H](c2ccc(OCCOCC[N+](CC)(CC)CC)cc2)[C@H]1O` displayed a concentration for half-maximal inhibition (IC50) of 5.7 nM. Take `CCCCC1(CCCC)CS(=O)(=O)c2ccc(N(C)C)cc2[C@@H](c2ccc(CO)cc2)[C@H]1O` (racemic): half-maximal inhibition (IC50) was put at 11 nM. Same read-out and setting: for `CCCCC1(CCCC)CS(=O)(=O)c2ccc(N(C)C)cc2[C@@H](c2cccc(N)c2)[C@H]1O` (racemic) the value was 2 nM. In the case of `CCCCC1(CCCC)CS(=O)(=O)c2ccc(N(C)C)cc2[C@@H](c2cccc(CN(C)C)c2)[C@H]1O` (racemic), inhibition was half-maximal at 47 nM (IC50). Regarding `CCCCC1(CCCC)CS(=O)(=O)c2ccc(N(C)C)cc2[C@@H](c2ccc(OCCOCC[N+]34CCN(CC3)CC4)cc2)[C@H]1O`, half-maximal inhibition (IC50) was put at 8.5 nM.

The molecule `CCCCC1(CCCC)CS(=O)(=O)c2ccc(N(C)C)cc2[C@@H](c2ccc(OCc3cc[n+](CC)cc3)cc2)[C@H]1O` came in with a half-maximal inhibitory concentration (IC50) of 6 nM. `CCCCC1(CCCC)CS(=O)(=O)c2ccc(N(C)C)cc2[C@@H](c2cccc(C(=O)OC)c2)[C@H]1O` (racemic) had an IC50 of 7 nM. Consider `CCCCC1(CCCC)CS(=O)(=O)c2ccc(N(C)C)cc2[C@@H](c2ccc(OCCCCC[N+]34CCN(CC3)CC4)cc2)[C@H]1O`, for which the IC50 is 0.5 nM.

`CCCCC1(CCCC)CS(=O)(=O)c2ccc(N(C)C)cc2[C@@H](c2ccc(C(C)(C)C)cc2)[C@H]1O` (racemic): the midpoint of inhibition, the IC50, lay at 1000 nM.

`CCCCC1(CCCC)CS(=O)(=O)c2ccc(N(C)C)cc2[C@@H](c2ccc(OCCOCCOCCN(CC)CC)cc2)[C@H]1O`: the IC50 amounted to 30 nM. Still for that read-out and setting: next, `CCCCC1(CCCC)CS(=O)(=O)c2ccc(N(C)C)cc2[C@@H](c2ccc(O)c(O)c2)[C@H]1O` (racemic): 9.5 nM; `CCCCC1(CCCC)CS(=O)(=O)c2ccc(N(C)C)cc2[C@@H](c2cccc(OC)c2)[C@H]1O` (racemic): 11 nM. The same measure, in the same setting: for `CCCCC1(CCCC)CS(=O)(=O)c2ccc(N(C)C)cc2[C@@H](c2ccc(OCc3ccncc3)cc2)[C@H]1O` the value was 28 nM. In the case of `CCCCC1(CCCC)CS(=O)(=O)c2ccc(N(C)C)cc2[C@@H](c2cccc(OCC[N+](CC)(CC)CC)c2)[C@H]1O`, the IC50 came to 7 nM.

Consider `CCCCC1(CCCC)CS(=O)(=O)c2ccc(N(C)C)cc2[C@@H](c2ccc3cc(O)ccc3c2)[C@H]1O` (racemic), for which the IC50 is 17 nM.

For the molecule `CCCCC1(CCCC)CS(=O)(=O)c2ccc(N(C)C)cc2[C@@H](c2ccc(OC)c(F)c2)[C@H]1O` (racemic), the concentration for half-maximal inhibition (IC50) worked out at 3.6 nM.

In turn, `CCCCC1(CCCC)CS(=O)(=O)c2ccc(N(C)C)cc2[C@@H](c2ccc(OCC[N+](C)(C)C)cc2)[C@H]1O` came in with a half-maximal inhibitory concentration (IC50) of 260 nM. With `CCCCC1(CCCC)CS(=O)(=O)c2ccc(N(C)C)cc2[C@@H](c2ccc(OCCCCCN(CC)CC)cc2)[C@H]1O`, the IC50 turned out to be 16 nM. In the case of `CCCCC1(CCCC)CS(=O)(=O)c2ccc(N(C)C)cc2[C@@H](c2cccnc2)[C@H]1O` (racemic), the IC50 came to 7.5 nM.

Take `CCCCC1(CCCC)CS(=O)(=O)c2ccc(N(C)C)cc2[C@@H](c2cccc(C[N+](C)(C)C)c2)[C@H]1O`: the midpoint of inhibition, the IC50, lay at 67 nM. Take `CCCCC1(CCCC)CS(=O)(=O)c2ccc(N(C)C)cc2[C@@H](c2ccccn2)[C@H]1O` (racemic): the half-inhibitory concentration (IC50) was 5 nM.

In turn, `CCCCC1(CCCC)CS(=O)(=O)c2ccc(N(C)C)cc2[C@@H](c2cccs2)[C@H]1O` (racemic) showed a concentration for half-maximal inhibition (IC50) of 30 nM. The molecule `CCCCC1(CCCC)CS(=O)(=O)c2ccc(N(C)C)cc2[C@@H](c2cccc(CS(=O)(=O)O)c2)[C@H]1O` (racemic) showed a half-inhibitory concentration (IC50) of 3.7 nM. `CCCCC1(CCCC)CS(=O)(=O)c2ccc(N(C)C)cc2[C@@H](c2cccc(O)c2)[C@H]1O` (racemic) registered an IC50 of 7.3 nM. Molecule `CCCCC1(CCCC)CS(=O)(=O)c2ccc(N(C)C)cc2[C@@H](c2ccc3cc(OC)ccc3c2)[C@H]1O` (racemic) came in with an IC50 of 75 nM. With `CCCCC1(CCCC)CS(=O)(=O)c2ccc(N(C)C)cc2[C@@H](c2cccc(Nc3ccncc3)c2)[C@H]1O`, half-maximal inhibition (IC50) was put at 52 nM. The molecule `CCCCC1(CCCC)CS(=O)(=O)c2ccc(N(C)C)cc2[C@@H](c2ccc(SC)cc2)[C@H]1O` (racemic) returned an IC50 of 42 nM. As for `CCCCC1(CCCC)CS(=O)(=O)c2ccc(N(C)C)cc2[C@@H](c2ccc(C[N+](C)(C)C)cc2)[C@H]1O` (racemic), the IC50 was 8800 nM. Turning to `CCCCC1(CCCC)CS(=O)(=O)c2ccc(N(C)C)cc2[C@@H](c2ccc(OCCOCCOCC[N+]34CCN(CC3)CC4)cc2)[C@H]1O`, it took 4 nM to reach half-maximal inhibition (IC50). In the case of `CCCCC1(CCCC)CS(=O)(=O)c2ccc(N(C)C)cc2[C@@H](c2ccc[n+](C)c2)[C@H]1O` (racemic), half-maximal inhibition (IC50) required 220 nM. The molecule `CCCCC1(CCCC)CS(=O)(=O)c2ccc(N(C)C)cc2[C@@H](c2ccc(F)c(F)c2)[C@H]1O` (racemic) yielded an IC50 of 22 nM.

The molecule `CCCCC1(CCCC)CS(=O)(=O)c2ccc(N(C)C)cc2[C@@H](c2cccc(OCCCCC[N+](CC)(CC)CC)c2)[C@H]1O` returned a half-inhibitory concentration (IC50) of 2 nM. `CCCCC1(CCCC)CS(=O)(=O)c2ccc(N(C)C)cc2[C@@H](c2ccc(OCCCCC[N+](CC)(CC)CC)cc2)[C@H]1O`: the midpoint of inhibition, the IC50, lay at 2 nM. On to `CCCCC1(CCCC)CS(=O)(=O)c2ccc(N(C)C)cc2[C@@H](c2ccc(C[N+](CC)(CC)CC)cc2)[C@H]1O` (racemic), for which it took 5500 nM to reach half-maximal inhibition (IC50). For `CCCCC1(CCCC)CS(=O)(=O)c2ccc(N(C)C)cc2[C@@H](c2cccc(CO)c2)[C@H]1O` (racemic), the IC50 came out at 4.5 nM.

The molecule `CCCCC1(CCCC)CS(=O)(=O)c2ccc(N(C)C)cc2[C@@H](c2ccc(OC)cc2)[C@H]1O` (racemic) yielded a 50% inhibitory concentration (IC50) of 6.8 nM.

Molecule `CCCCC1(CCCC)CS(=O)(=O)c2ccc(N(C)C)cc2[C@@H](c2ccc(OCCOCCOCCN(CCO)CCO)cc2)[C@H]1O` showed a concentration for half-maximal inhibition (IC50) of 9 nM. For the molecule `CCCCC1(CCCC)CS(=O)(=O)c2ccc(N(C)C)cc2[C@@H](c2ccc(C(=O)OC)cc2)[C@H]1O` (racemic), the IC50 was 41 nM. In the case of `CCCCC1(CCCC)CS(=O)(=O)c2ccc(N(C)C)cc2[C@@H](c2ccc(O)cc2)[C@H]1O` (racemic), the IC50 was found to be 2.2 nM.

`CCCCC1(CCCC)CS(=O)(=O)c2ccc(N(C)C)cc2[C@@H](c2ccc(OCCN(C)C)cc2)[C@H]1O` displayed a concentration for half-maximal inhibition (IC50) of 340 nM.

With `CCCCC1(CCCC)CS(=O)(=O)c2ccc(N(C)C)cc2[C@@H](c2ccc(OCCOCCOCCN3CCCN(C)CCN(C)CCCN(C)CC3)c(F)c2)[C@H]1O`, half-maximal inhibition (IC50) required 3 nM. Consider `CCCCC1(CCCC)CS(=O)(=O)c2ccc(N(C)C)cc2[C@@H](c2cccc(NCC(=O)NCC(=O)O)c2)[C@H]1O`, for which 0.3 nM corresponded to half-maximal inhibition (IC50).

With `CCCCC1(CCCC)CS(=O)(=O)c2ccc(N(C)C)cc2[C@@H](c2ccc(OC)c(OC)c2)[C@H]1O` (racemic), the concentration for half-maximal inhibition (IC50) came out at 20 nM.

The molecule `CCCCC1(CCCC)CS(=O)(=O)c2ccc(N(C)C)cc2[C@@H](c2ccsc2)[C@H]1O` (racemic) registered a half-inhibitory concentration (IC50) of 5 nM. In the case of `CCCCC1(CCCC)CS(=O)(=O)c2ccc(N(C)C)cc2[C@@H](c2ccc(C[n+]3ccccc3)cc2)[C@H]1O` (racemic), it took 850 nM to reach half-maximal inhibition (IC50).

`CCCCC1(CCCC)CS(=O)(=O)c2ccc(N(C)C)cc2[C@@H](c2cccc(NC(=O)CCCC[N+](CC)(CC)CC)c2)[C@H]1O` gave an IC50 of 0.76 nM.

In turn, `CCCCC1(CCCC)CS(=O)(=O)c2ccc(N(C)C)cc2[C@@H](c2cccc(OCCN(CC)CC)c2)[C@H]1O` had an IC50 of 45 nM.

Consider `CCCCC1(CCCC)CS(=O)(=O)c2ccc(N(C)C)cc2[C@@H](c2ccc(C(=O)O)cc2)[C@H]1O` (racemic), for which 320 nM corresponded to half-maximal inhibition (IC50).

On to `CCCCC1(CCCC)CS(=O)(=O)c2ccc(N(C)C)cc2[C@@H](c2cccc(Nc3cc[n+](C)cc3)c2)[C@H]1O`, for which the IC50 came to 2 nM. As for `CCCCC1(CCCC)CS(=O)(=O)c2ccc(N(C)C)cc2[C@@H](c2cccc(C[n+]3ccccc3)c2)[C@H]1O` (racemic), the IC50 turned out to be 7.5 nM. As to `CCCCC1(CCCC)CS(=O)(=O)c2ccc(N(C)C)cc2[C@@H](c2ccc(CN(CC)CC)cc2)[C@H]1O` (racemic), the IC50 turned out to be 930 nM. `CCCCC1(CCCC)CS(=O)(=O)c2ccc(N(C)C)cc2[C@@H](c2ccncc2)[C@H]1O` (racemic) returned an IC50 of 8 nM.

Broadly, the IC50 is the midpoint of a concentration-inhibition curve.
